Compound activity deposited in PubChem by several laboratories.
Sampled rows, rich in hits. Any-hit rate of the full collection: about 5.4%.
T cruzi inh: blocks replication of Trypanosoma cruzi. T. cruzi beta-gal in NIH3T3, luminescence, 90 h. 300,000 tested, 1.4% active. inhibition, % (concentration not given with the values);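 active = mean inhibition across valid replicates above about 55%, limit read from the data; inconclusive = mean below that limit but half or more replicates reach it; inactive = mean below it, under half of replicates reach it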;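 note: signal also drops with host cell toxicity which is not excluded here; 0% = plate median of DMSO wells and 100% = zero luminescence signal; higher percent means less beta-gal luminescence so fewer parasites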
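Incubation – ≥90 h infection period, 3 h prior cell attachment · System – NIH/3T3 fibroblasts plus reporter T. cruzi · Doses – compound pinned at 50 nL/well, DMSO · Read-out basis – percent inhibition of parasite-derived β-gal signal · Signal – luminescent β-galactosidase signal after 60 min lysis · Also added – 5000 T. cruzi trypomastigotes/well · Medium – Low-serum DMEM with 2% FBS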
CSC inhib: cancer stem cell inhibition. cancer stem cell-like cells viability, luminescence. inhibition, % at 7.5 µM. 300,000 tested, 1.1% active. AID 2717; in the data active = inhibition above about 75%; inconclusive = no clear call, values can overlap the other calls; tested in HMLE shEcad cells
Mdm2 MdmX PPI: disrupts the human Mdm2-MdmX interaction; AID 485346; inhibition, % at 8 µM; SaOS-2 split-luciferase Mdm2/MdmX complementation, luminescence; 330,000 tested, 3% active; O15151+Q00987;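 active = inhibition of at least 50% at 8 µM in the primary screen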
Target sequence (O15151 whole entry, looked up): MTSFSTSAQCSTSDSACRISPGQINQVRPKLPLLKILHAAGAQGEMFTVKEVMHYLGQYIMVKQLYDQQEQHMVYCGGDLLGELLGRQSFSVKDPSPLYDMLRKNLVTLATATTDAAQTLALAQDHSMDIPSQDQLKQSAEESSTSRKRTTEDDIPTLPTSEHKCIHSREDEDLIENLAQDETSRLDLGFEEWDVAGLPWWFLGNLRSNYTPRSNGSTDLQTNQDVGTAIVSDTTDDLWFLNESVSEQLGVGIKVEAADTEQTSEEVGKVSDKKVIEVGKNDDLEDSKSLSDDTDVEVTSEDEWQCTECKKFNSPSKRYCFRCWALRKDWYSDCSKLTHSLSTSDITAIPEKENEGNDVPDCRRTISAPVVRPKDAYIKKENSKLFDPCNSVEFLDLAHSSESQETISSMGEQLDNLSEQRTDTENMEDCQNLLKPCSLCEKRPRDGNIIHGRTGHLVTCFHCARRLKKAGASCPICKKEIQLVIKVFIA
Target sequence (Q00987 whole entry, looked up): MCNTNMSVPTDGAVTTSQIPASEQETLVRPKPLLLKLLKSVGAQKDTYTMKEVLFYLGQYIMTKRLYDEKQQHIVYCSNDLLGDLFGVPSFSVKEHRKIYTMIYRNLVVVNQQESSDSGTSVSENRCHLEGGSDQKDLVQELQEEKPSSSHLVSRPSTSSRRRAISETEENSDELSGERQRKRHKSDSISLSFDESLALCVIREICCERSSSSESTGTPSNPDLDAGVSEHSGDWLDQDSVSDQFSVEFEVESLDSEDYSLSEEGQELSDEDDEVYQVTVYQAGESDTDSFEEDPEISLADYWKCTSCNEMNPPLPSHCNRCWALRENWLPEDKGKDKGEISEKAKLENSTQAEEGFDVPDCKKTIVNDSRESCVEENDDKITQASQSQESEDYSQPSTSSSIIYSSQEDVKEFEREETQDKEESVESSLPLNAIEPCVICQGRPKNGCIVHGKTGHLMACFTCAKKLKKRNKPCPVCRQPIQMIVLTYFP
SKKanGAS inh: blocks kanamycin growth of S. pyogenes SKKanGAS strain; BacTiter-Glo, 6 h; inhibition, % at 7.5 µM; 300,000 tested, 1.3% active;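 active = mean replicate score, as percent of positive control median, at least 50; inconclusive = mean below 50 but one replicate at or above 50; inactive = mean and every replicate below 50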;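 note: strain carries kanamycin resistance gene driven by streptokinase promoter and grows in 40 µg/ml kanamycin; loss of luminescence reflects streptokinase promoter inhibition or plain growth inhibition; 0% = median of DMSO wells and 100% = positive control at its reference dose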
aSyn 5UTR inh: 5' untranslated region of α-synuclein, MLPCN primary screen. alpha-synuclein 5'UTR reporter, inhibitor activity. inhibition, % (tested at 7.5 µM). 300,000 tested, 0.82% active. AID 1813; in the data active = inhibition above about 60%; inconclusive = no clear call, values can overlap the other calls;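 note: H4 neuroglioblastoma cells stably carrying SNCA 5'UTR luciferase fusion; 0% = DMSO wells and 100% = positive control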
Mdm2 MdmX conf: confirmation of human Mdm2/MdmX interaction inhibitors. Mdm2-MdmX binding, luminescent assay. 10,000 tested, 55% active. inhibition, % at 8 µM. shares compounds with Mdm2 MdmX PPI; in the data active = inhibition above about 40%
FLuc counter: inhibits full-length luciferase, flagging false Mdm2/MdmX hits; shares compounds with Mdm2 MdmX PPI; AID 504607; 6,200 tested, 77% active; inhibition, % at 8 µM; SaOS-2 full-length luciferase counterscreen, luminescence;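 active = mean inhibition at 8 µM reaching about 37%, which flags the compound as non-specific, limit read from the data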;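 note: p53-null SaOS-2 cells with luciferase driven by a doxycycline-inducible promoter; compound on cells about two nights before reading with doxycycline added after day one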
Numbers without * were called inactive; ? = inconclusive; nt = no result shown.

SMILES	T cruzi inh	CSC inhib	Mdm2 MdmX PPI	SKKanGAS inh	aSyn 5UTR inh	others
Cc1ccc2c(c1)C1CN(C)CCC1N2C(=O)CCCN1C(=O)c2cccc3cccc(c23)C1=O (stereo not drawn)	?	-7	51*	-12	-18	Mdm2 MdmX conf=23
COCCCn1c(-c2ccc(OC)cc2)cc(C(=O)NC2CCCCCCC2)c1C	14	19	32	10	41
O=C(NC(=O)c1c(F)cccc1F)Nc1cc(Cl)c(F)c(Cl)c1F	-3	0	25	3	-6
C[C@H]1CC[C@@H]2[C@@H](C)[C@H]3[C@H](C[C@H]4[C@@H]5CC=C6C[C@@H](O[C@@H]7O[C@H](CO)[C@H](O)[C@H](O[C@@H]8O[C@H](CO)[C@@H](O)[C@H](O)[C@H]8O)[C@H]7O[C@@H]7O[C@@H](C)[C@H](O)[C@@H](O)[C@H]7O)CC[C@]6(C)[C@H]5CC[C@]34C)N2C1	-11	-11	60*	-2	47	Mdm2 MdmX conf=-11
CN1C(=O)C(=Cc2sc(=O)n(-c3ccccc3)c2N(C)C)C(=O)N(C)C1=O	4	10	8	1	-29
COc1ccc(C(=O)N2C[C@H]3C[C@@H](C2)c2cccc(=O)n2C3)cc1OC	3	-4	-5	-3	9
CC(C)CCNC(=O)c1c(N)n(Cc2ccc3c(c2)OCO3)c2nc3ccccc3nc12	16	29	24	13	-1
Cc1cccc(N2C(=O)NC(=O)/C(=C/c3ccc([N+](=O)[O-])o3)C2=O)c1	nt	-5	nt	nt	nt
COC(=O)C1=C(c2ccc(F)cc2F)C[C@@H]2CC[C@H]1N2C(=O)NCc1ccco1	nt	-7	-1	nt	nt
O=C(CN1CC=C(c2ccccc2)CC1)NC(=O)NCc1ccco1	4	3	7	-7	-8
C=C(C=O)C[C@@H]1C[C@H](O)C2OC3C[C@]4(C)OC5/C=C\CC6OC7C(CC=CCC6OC5CCCC4OC3CC2O1)OC1CC2OC3CC(=O)OC3C[C@@H](C)C[C@@]2(C)OC1C[C@@H]7C (stereo partly drawn)	33	104*	100*	16	113*	Mdm2 MdmX conf=95*;FLuc counter=0
CCC(=Nc1ccc2c(c1)CCC2)c1c(O)n(-c2ccc(OC)cc2)c(=O)[nH]c1=O	nt	-11	11	0	8
Cc1ccccc1[N+](=O)[O-]	nt	-13	-12	nt	nt
CNC(=S)N1CCN(CCN=Cc2c(O)n(-c3ccc(C)cc3)c(=S)[nH]c2=O)CC1	-9	nt	0	2	11
COC(=O)c1ccccc1-n1c(C)nc2ccccc2c1=O	nt	-14	17	nt	nt
CC(=O)O[C@@H]1/C=C/[C@](C)(O)C[C@@H](C)C/C=C/[C@H]2[C@H](O)C(C)=C(C)[C@H]3[C@H](Cc4ccccc4)NC(=O)[C@@]123	28	4	72*	-2	117*	Mdm2 MdmX conf=74*;FLuc counter=49*
Cc1cccc(N2C(=O)NC(=O)/C(=C\c3cccn3-c3ccc(Cl)cc3)C2=O)c1	-8	4	73*	1	1	Mdm2 MdmX conf=40;FLuc counter=69*
Oc1c(Br)cc(Br)cc1Br	nt	-10	19	nt	nt
O=C(Cc1ccc(Cl)c(Cl)c1)NCC1(N2CCOCC2)CCCCC1	-5	9	2	-5	17
Cc1nc2c(=O)n(C)c(=O)nc-2n(C)n1	31	2	74*	78*	115*	Mdm2 MdmX conf=58*;FLuc counter=19
COC(=O)C1C2c3ccccc3C(c3ccccc32)C1C(=O)OC (stereo not drawn)	9	-5	24	1	12
CC(C(=O)O)N(C(=O)c1ccccc1)c1ccc(F)c(Cl)c1 (stereo not drawn)	0	-9	-4	-3	-5
CNCC(O)c1cc(OCc2ccccc2)c(OCc2ccccc2)cc1F (stereo not drawn)	2	-21	82*	12	-44	Mdm2 MdmX conf=8
C/C(=N\Nc1ccccc1)c1c(O)n(C)c(=O)n(C)c1=O	53	91*	3	1	35
Oc1ccc2c3c1O[C@H]1c4[nH]c5ccccc5c4C[C@@]4(O)[C@@H](C2)N(CC2CC2)CC[C@]314	nt	-4	36	nt	nt
SMILES	T cruzi inh	CSC inhib	Mdm2 MdmX PPI	SKKanGAS inh	aSyn 5UTR inh	others
Cc1ccc2c(c1)[C@@H]1CN(C)CC[C@@H]1N2C(=O)Nc1cccc(C(F)(F)F)c1	38	nt	52*	-5	14	Mdm2 MdmX conf=20
CCCCn1c(O)c(C(C)=Nc2ccc(OCC)cc2)c(=O)[nH]c1=O	9	-2	16	65*	21
COC(=O)C1=C(C)NC(C)=C(C(=O)OC)C1c1ccccc1[N+](=O)[O-]	7	8	97*	1	24	Mdm2 MdmX conf=53*;FLuc counter=28
Cc1nc2ncnn2c(C)c1CCC(=O)N1CCC2(CC1)OCCO2	-18	-19	5	1	4
NC(N)=N/N=C/c1ccc(N2CCOCC2)cc1	28	4	39	14	-21
COc1ccccc1CCNC1CCC(C(C)(C)C)CC1 (stereo not drawn)	59*	32	3	5	4
O=C(N/N=C/c1c(O)n(CCC2=CCCCC2)c(=O)[nH]c1=O)c1ccccc1	-10	16	10	62*	8
